From ChEMBL document CHEMBL1141077, “Synthesis and structure-activity relationship of a novel series of aminoalkylindoles with potential for imaging the neuronal cannabinoid receptor by positron emission tomography” (J Med Chem, 2005) come the findings set out here.

Chain of Cannabinoid receptor 1 (P20272 whole entry): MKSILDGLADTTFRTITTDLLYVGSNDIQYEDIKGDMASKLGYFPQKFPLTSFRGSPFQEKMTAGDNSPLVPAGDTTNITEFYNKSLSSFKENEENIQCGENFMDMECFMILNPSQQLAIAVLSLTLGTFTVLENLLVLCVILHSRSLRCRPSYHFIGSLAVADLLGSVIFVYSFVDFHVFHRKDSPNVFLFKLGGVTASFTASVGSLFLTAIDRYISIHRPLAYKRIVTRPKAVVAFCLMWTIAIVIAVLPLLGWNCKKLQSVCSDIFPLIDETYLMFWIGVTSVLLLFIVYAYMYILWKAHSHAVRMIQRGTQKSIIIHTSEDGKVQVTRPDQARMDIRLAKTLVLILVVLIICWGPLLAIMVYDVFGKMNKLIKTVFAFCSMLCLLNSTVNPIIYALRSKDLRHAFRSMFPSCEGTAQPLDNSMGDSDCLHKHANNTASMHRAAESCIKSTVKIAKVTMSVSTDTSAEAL

In the assay the target is Cannabinoid receptor 1 (Rattus norvegicus, UniProt P20272). Put plainly: In vitro binding affinity against rat cannabinoid receptor 1 using 0.5 nM [3H]CP-55940. In short, it runs like this:
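Competition binding on membranes from frozen Sprague-Dawley rat cerebellum (0.6 mg tissue per tube) in pH 7.4 buffer: 50 mM Tris-HCl, 3 mM MgCl2, 1 mM EDTA, 0.5% fat-free BSA. Incubated 1 h at 30 °C with serial ligand dilutions. Nonspecific binding determined with excess unlabelled CP-55940. GF/C filtration, scintillation counting, quadruplicate. Ki from IC50 via Cheng-Prusoff, Kd 0.5 nM.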
Turning to `CN1CCCCC1Cn1cc(C(=O)c2ccc(F)c3ccccc23)c2ccccc21` (stereo not given), affinity was put at a Ki of 0.7 nM.
In the case of `CN1CCCCC1Cn1nc(C(=O)c2cccc3ccccc23)c2ccccc21` (stereo not given), the Ki amounted to 1.4 nM.
In turn, `CN1CCCCC1Cn1cc(C(=O)c2cccc3cc(O)ccc23)c2ccccc21` (stereo not given) had a Ki of 4 nM.
Compound `CN1CCCCC1Cn1cc(C(=O)c2ccc(C#N)c3ccccc23)c2ccccc21` (stereo not given) had a Ki of 1.1 nM.
In the case of `CN1CCCCC1Cn1cc(C(=O)c2ccc(Br)c3ccccc23)c2ccccc21` (stereo not given) it was 1.7 nM; in that of `COc1ccc(C(=O)c2cn(CC3CCCCN3C)c3ccccc23)c2ccccc12` (stereo not given), 2.3 nM.
In turn, `CN1CCCCC1Cn1cc(C(=O)c2ccc([N+](=O)[O-])c3ccccc23)c2ccccc21` (stereo not given) displayed a Ki of 12.4 nM.
The same measure for `CN1CCCCC1Cn1cc(C(=O)Nc2cccc3ccccc23)c2ccccc21` (stereo not given): 100 nM; for `CN1CCCCC1Cn1cc(C(=O)N2CCCC3CCCCC32)c2ccccc21` (stereo not given): 12 nM.
In the case of `CN1CCCCC1Cn1cc(C(=O)c2ccc(CCO)c3ccccc23)c2ccccc21` (stereo not given) it was 1.3 nM.
In turn, `CN1CCCCC1Cn1cc(C(=O)c2ccccc2I)c2ccccc21` (stereo not given) returned a Ki of 1.2 nM.
Consider `Cc1ccc(C(=O)c2cn(CC3CCCCN3C)c3ccccc23)c2ccccc12` (stereo not given), for which the affinity corresponds to a Ki of 1.1 nM.
In the case of `CN1CCCCC1Cn1cc(C(=O)c2ccc(O)c3ccccc23)c2ccccc21` (stereo not given) it was 2.2 nM; in that of `Cc1ccc2ccccc2c1C(=O)c1cn(CC2CCCCN2C)c2ccccc12` (stereo not given), 7.8 nM.
For `CN1CCCCC1Cn1cc(C(=O)c2cccc3ccccc23)c2ccccc21` (stereo not given), the affinity corresponds to a Ki of 0.9 nM.

By Ki is commonly meant the equilibrium dissociation constant of an inhibitor or competing ligand from its target.
